# Experimental data taken from ChEMBL document CHEMBL1153011, “Mechanism of unusual formation of 3-(5-phenyl-3H-[1,2,4]dithiazol-3-yl)chromen-4-ones and 4-oxo-4H-chromene-3-carbothioic acid N-phenylamides and their antimicrobial evaluation” (2009).
# The source made the active and inactive calls. The calls are words filed in the database; no cut-off is given here.
# Assays:
# Aspergillus niger = test: Antifungal activity against Aspergillus niger MTCC 281 after 24 to 72 hrs by broth dilution method; assay type: functional
# How it was run: (§1)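 Fungi grown at 25 °C on Sabouraud dextrose agar. Compounds dissolved in DMSO (1/10) and tested at several concentrations in Sabouraud dextrose broth in tubes. Conidial suspension at final 1 × 10^5 CFU/ml, with growth and sterility control tubes. […] DMSO negative control; fluconazole positive control.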
# Geotrichum candidum = test: Antifungal activity against Geotrichum candidum MTCC 3993 after 24 to 72 hrs by broth dilution method; assay type: functional; how it was run: as §1
# Candida albicans = test: Antifungal activity against Candida albicans MTCC 227 after 24 to 72 hrs by broth dilution method; assay type: functional; how it was run: as §1
# Candida tropicalis = test: Antifungal activity against Candida tropicalis MTCC 230 after 24 to 72 hrs by broth dilution method; assay type: functional; how it was run: as §1
# Pseudomonas aeruginosa [1] = test: Antibacterial activity against Pseudomonas aeruginosa MTCC 741 at 5 x 10^-5 ug/ml after 24 hrs by disk diffusion assay; assay type: functional, organism-based
# How it was run: (§2)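 Disk diffusion. 100 µl of 4-h nutrient-broth cultures spread on Mueller Hinton agar. Compounds in DMSO (1/10) applied to 8 mm paper disks. After 24 h at 37 °C, growth-inhibition zone diameter measured. DMSO negative control; chloramphenicol and ciprofloxacin positive controls.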
# Pseudomonas aeruginosa [2] = test: Antibacterial activity against Pseudomonas aeruginosa MTCC 741 at 1 x 10^-4 ug/ml after 24 hrs by disk diffusion assay; assay type: functional, organism-based; how it was run: as §2
# Staphylococcus aureus [3] = test: Antibacterial activity against Staphylococcus aureus MTCC 740 at 5 x 10^-5 ug/ml after 24 hrs by disk diffusion assay; assay type: functional; details: MTCC 740, 24 h, read-out: GI; how it was run: as §2
# Escherichia coli [4] = test: Antibacterial activity against Escherichia coli MTCC 119 at 2.5 x 10^-5 ug/ml after 24 hrs by disk diffusion assay; assay type: functional; details: MTCC 119, 24 h, read-out: GI; how it was run: as §2
# Shigella flexneri [5] = test: Antibacterial activity against Shigella flexneri MTCC 1457 at 2.5 x 10^-5 ug/ml after 24 hrs by disk diffusion assay; assay type: functional; details: MTCC 1457, 24 h, read-out: GI; how it was run: as §2
# Shigella flexneri [6] = test: Antibacterial activity against Shigella flexneri MTCC 1457 after overnight incubation by broth dilution method; assay type: functional
# How it was run: (§3)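 Bacteria grown at 37 °C on nutrient agar. Compounds dissolved in DMSO (1/10) and tested in twofold serial dilutions in Mueller Hinton broth in tubes. Inoculum was a McFarland-standardized suspension, final 5 × 10^5 CFU/ml, with growth and sterility control tubes. Incubation overnight at 37 °C. MIC read by OD600 as the lowest concentration with no turbidity. DMSO negative control; chloramphenicol and ciprofloxacin positive controls.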
# Staphylococcus aureus [7] = test: Antibacterial activity against Staphylococcus aureus MTCC 740 at 1 x 10^-4 ug/ml after 24 hrs by disk diffusion assay; assay type: functional; details: MTCC 740, 24 h, read-out: GI; how it was run: as §2
# Staphylococcus aureus [8] = test: Antibacterial activity against Staphylococcus aureus MTCC 740 at 2.5 x 10^-5 ug/ml after 24 hrs by disk diffusion assay; assay type: functional; details: MTCC 740, 24 h, read-out: GI; how it was run: as §2
# Pseudomonas aeruginosa [9] = test: Antibacterial activity against Pseudomonas aeruginosa MTCC 741 after overnight incubation by broth dilution method; assay type: functional; how it was run: as §3
# Escherichia coli [10] = test: Antibacterial activity against Escherichia coli MTCC 119 after overnight incubation by broth dilution method; assay type: functional; how it was run: as §3
# Shigella flexneri [11] = test: Antibacterial activity against Shigella flexneri MTCC 1457 at 5 x 10^-5 ug/ml after 24 hrs by disk diffusion assay; assay type: functional; details: MTCC 1457, 24 h, read-out: GI; how it was run: as §2
# Escherichia coli [12] = test: Antibacterial activity against Escherichia coli MTCC 119 at 5 x 10^-5 ug/ml after 24 hrs by disk diffusion assay; assay type: functional; details: MTCC 119, 24 h, read-out: GI; how it was run: as §2
# Shigella flexneri [13] = test: Antibacterial activity against Shigella flexneri MTCC 1457 at 1 x 10^-4 ug/ml after 24 hrs by disk diffusion assay; assay type: functional; details: MTCC 1457, 24 h, read-out: GI; how it was run: as §2
# Escherichia coli [14] = test: Antibacterial activity against Escherichia coli MTCC 119 at 1 x 10^-4 ug/ml after 24 hrs by disk diffusion assay; assay type: functional; details: MTCC 119, 24 h, read-out: GI; how it was run: as §2
# Staphylococcus aureus [15] = test: Antibacterial activity against Staphylococcus aureus MTCC 740 after overnight incubation by broth dilution method; assay type: functional; how it was run: as §3
# Pseudomonas aeruginosa [16] = test: Antibacterial activity against Pseudomonas aeruginosa MTCC 741 at 2.5 x 10^-5 ug/ml after 24 hrs by disk diffusion assay; assay type: functional, organism-based; how it was run: as §2
SMILES,MIC (Aspergillus niger),MIC (Geotrichum candidum),MIC (Candida albicans),MIC (Candida tropicalis),growth inhibition (GI) (Pseudomonas aeruginosa [1]),growth inhibition (GI) (Pseudomonas aeruginosa [2]),inhibition of growth at 50 pg/mL (Staphylococcus aureus [3]),inhibition of growth at 25 pg/mL (Escherichia coli [4]),inhibition of growth at 25 pg/mL (Shigella flexneri [5]),MIC (Shigella flexneri [6]),inhibition of growth at 0.0001 µg/mL (Staphylococcus aureus [7]),inhibition of growth at 25 pg/mL (Staphylococcus aureus [8]),MIC (Pseudomonas aeruginosa [9]),MIC (Escherichia coli [10]),inhibition of growth at 50 pg/mL (Shigella flexneri [11]),inhibition of growth at 50 pg/mL (Escherichia coli [12]),inhibition of growth at 0.0001 µg/mL (Shigella flexneri [13]),inhibition of growth at 0.0001 µg/mL (Escherichia coli [14]),MIC (Staphylococcus aureus [15]),growth inhibition (GI) (Pseudomonas aeruginosa [16])
OC(Cn1cncn1)(Cn1cncn1)c1ccc(F)cc1F [FLUCONAZOLE],49 µg/mL,9 µg/mL,24 µg/mL,25 µg/mL,–,–,–,–,–,–,–,–,–,–,–,–,–,–,–,–
O=c1c(C(=S)Nc2ccccc2)coc2cc(Cl)c(Cl)cc12,–,–,75 µg/mL,–,inactive,inactive,90.9%,20.4%,8.82%,62 µg/mL,100%,3.78%,inactive,64 µg/mL,60.9%,78.3%,100%,100%,55 µg/mL,inactive
O=c1c(C2N=C(c3ccccc3)SS2)coc2ccccc12 (stereo not given),90 µg/mL,32 µg/mL,30 µg/mL,40 µg/mL,inactive,inactive,73.9%,24.8%,44.3%,58 µg/mL,100%,30.2%,inactive,88 µg/mL,85.5%,56.7%,100%,100%,68 µg/mL,inactive
O=c1c(C2N=C(c3ccccc3)SS2)coc2ccc(Cl)cc12 (stereo not given),125 µg/mL,30 µg/mL,28 µg/mL,28 µg/mL,inactive,inactive,51.5%,22%,27.3%,90 µg/mL,100%,26.4%,inactive,100 µg/mL,55.8%,49.6%,100%,100%,98 µg/mL,inactive
O=c1c(C2N=C(c3ccccc3)SS2)coc2ccc(F)cc12 (stereo not given),50 µg/mL,32 µg/mL,30 µg/mL,42 µg/mL,inactive,inactive,23.9%,–,28.4%,80 µg/mL,48.8%,–,inactive,120 µg/mL,62.3%,12.3%,100%,80.9%,205 µg/mL,inactive
O=c1c(C(=S)Nc2ccccc2)coc2cc(Cl)ccc12,80 µg/mL,–,60 µg/mL,60 µg/mL,inactive,inactive,43.6%,–,–,96 µg/mL,81%,–,inactive,115 µg/mL,52.2%,42.6%,100%,87.6%,125 µg/mL,inactive
